{"source": "paper PMC3969666", "about": "(Pharmacognosy Magazine, 2014)", "key": {"[1]": {"tested_on": "influenza virus strain A/PR8/34(H1N1)", "type": "cell-based, influenza virus A/PR8/34(H1N1) in MDCK cells"}, "[2]": {"tested_on": "Caco-2 cells", "assay": "MTT cytotoxicity test of absorption enhancers with SHL on Caco-2 cells", "type": "cell-based", "settings": "24 h, with addition of SHL, tested 0.005-1.28 mg/mL"}, "[3]": {"tested_on": "gastrointestinal membrane", "assay": "Gastrointestinal membrane toxicity by morphological observation", "type": "in vivo", "settings": "rat", "procedure,_shortened": "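Male Sprague–Dawley rats (~250 g) given SHL with or without absorption enhancers by oral gavage. After 8 h exposure, stomach, jejunum and colon were sectioned, with two sections per tissue on each slide. Sections were HE-stained and examined microscopically for mucosal morphology.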"}, "[4]": {"settings": "enhancement of FD4 absorption; ref 17 (Gao et al., 2008); cited from earlier work"}}, "data": [{"compound": "NC(=O)c1ncn([C@@H]2O[C@H](CO)[C@@H](O)[C@H]2O)n1", "note": "[ribavirin, Ribavirin]", "values": [{"measurement": "inhibition rate on influenza virus", "setting": "[1]", "result": "remarkable increase in inhibition rate"}]}, {"compound": "CCCCCCCCCC(=O)[O-].[Na+]", "note": "[sodium caprate]", "values": [{"measurement": "concentration safe for the Caco-2 cells", "setting": "[2]", "result": "up to 0.64 mg/mL"}, {"measurement": "damage in the small intestine", "setting": "[3]; oral with SHL, 150 mg/kg", "result": "significant damage in the small intestine"}, {"measurement": "change in the morphology of the gastrointestinal membrane", "setting": "[3]; oral with SHL, 25, 50, 100 mg/kg, 8 h exposure", "result": "did not cause any significant change"}, {"measurement": "damage in the gastro and colon tissues", "setting": "[3]; oral with SHL, different dosages (25-150 mg/kg)", "result": "no significant damage"}]}, {"compound": "chitosan hexamer", "values": [{"measurement": "concentration at which absorption enhancing effect is almost saturable", "setting": "[4]", "result": "~0.5 % (w/v)"}]}]}
